Assay results: ChEMBL document CHEMBL3588757, “Structure-based design, synthesis and biological testing of piperazine-linked bis-epipodophyllotoxin etoposide analogs” (Bioorg Med Chem, 2015)

Legend:
Assay type in all cases: functional
SK-MEL-28 = assay: Cytotoxicity against human SK-MEL-28 cells assessed as cell growth at 50 uM by SRB assay; conditions: read-out: Activity
PC-3 [1] = assay: Cytotoxicity against human PC3 cells assessed as cell growth at 50 uM by SRB assay; conditions: read-out: Activity
HCT-116 = assay: Cytotoxicity against human HCT116 cells by SRB assay
Method in brief: (§1)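 Measured in the NCI-60 human tumour cell line panel using five-dose testing. Growth was recorded at each dose for each cell line, and a GI50 was derived for each line.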

HCT-15 [2] = assay: Cytotoxicity against human HCT15 cells by SRB assay; method in brief: as §1
SF-295 = assay: Cytotoxicity against human SF295 cells assessed as cell growth at 0.005 uM by SRB assay; conditions: read-out: Activity
SF-268 = assay: Cytotoxicity against human SF268 cells by SRB assay
Method in brief: (§2)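 NCI-60 panel screen; 5-dose testing giving GI50 per cell line, plus a single 10 µM one-dose test. Method details not given beyond the NCI screen.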

MCF7 = assay: Cytotoxicity against human MCF7 cells by SRB assay; method in brief: as §2
OVCAR-8 = assay: Cytotoxicity against human OVCAR8 cells assessed as cell growth at 5 uM by SRB assay; conditions: read-out: Activity
HL-60(TB) = assay: Cytotoxicity against human HL-60(TB) cells assessed as cell growth at 0.005 uM by SRB assay; conditions: read-out: Activity; method in brief: as §1
MDA-MB-468 = assay: Cytotoxicity against human MDA-MB-468 cells assessed as cell growth at 5 uM by SRB assay; conditions: read-out: Activity
LOX IMVI = assay: Cytotoxicity against human LOXIMVI cells assessed as cell growth at 0.005 uM by SRB assay; conditions: read-out: Activity
HOP-92 [3] = assay: Cytotoxicity against human HOP92 cells assessed as cell growth at 0.005 uM by SRB assay; conditions: read-out: Activity; method in brief: as §1
DU-145 [4] = assay: Cytotoxicity against human DU145 cells assessed as cell growth at 0.05 uM by SRB assay; conditions: read-out: Activity; method in brief: as §1
SN12C = assay: Cytotoxicity against human SN12C cells assessed as cell growth at 0.5 uM by SRB assay; conditions: read-out: Activity
CAKI-1 = assay: Cytotoxicity against human Caki1 cells assessed as cell growth at 0.5 uM by SRB assay; conditions: read-out: Activity
NCI-H23 [5] = assay: Cytotoxicity against human NCI-H23 cells by SRB assay; method in brief: as §2
OVCAR-5 [6] = assay: Cytotoxicity against human OVCAR5 cells assessed as cell growth at 5 uM by SRB assay; conditions: read-out: Activity
COLO 205 [7] = assay: Cytotoxicity against human COLO205 cells assessed as cell growth at 0.5 uM by SRB assay; conditions: read-out: Activity
PC-3 [8] = assay: Cytotoxicity against human PC3 cells by SRB assay; method in brief: as §2
IGROV-1 [9] = assay: Cytotoxicity against human IGROV1 cells assessed as cell growth at 0.005 uM by SRB assay; conditions: read-out: Activity; method in brief: as §1
BT-549 = assay: Cytotoxicity against human BT549 cells assessed as cell growth at 5 uM by SRB assay; conditions: read-out: Activity
IGROV-1 [10] = assay: Cytotoxicity against human IGROV1 cells assessed as cell growth at 0.5 uM by SRB assay; conditions: read-out: Activity; method in brief: as §1
HCT-15 [11] = assay: Cytotoxicity against human HCT15 cells assessed as cell growth at 0.005 uM by SRB assay; conditions: read-out: Activity; method in brief: as §1
OVCAR-5 [12] = assay: Cytotoxicity against human OVCAR5 cells by SRB assay; method in brief: as §2
SF-539 = assay: Cytotoxicity against human SF539 cells assessed as cell growth at 5 uM by SRB assay; conditions: read-out: Activity
CCRF-CEM = assay: Cytotoxicity against human CCRF-CEM cells assessed as cell growth at 0.5 uM by SRB assay; conditions: read-out: Activity
NCI-H23 [13] = assay: Cytotoxicity against human NCI-H23 cells assessed as cell growth at 0.05 uM by SRB assay; conditions: read-out: Activity
HOP-62 [14] = assay: Cytotoxicity against human HOP62 cells assessed as cell growth at 0.5 uM by SRB assay; conditions: read-out: Activity; method in brief: as §1
A498 = assay: Cytotoxicity against human A498 cells assessed as cell growth at 0.5 uM by SRB assay; conditions: read-out: Activity
DU-145 [15] = assay: Cytotoxicity against human DU145 cells assessed as cell growth at 0.5 uM by SRB assay; conditions: read-out: Activity; method in brief: as §1
HOP-62 [16] = assay: Cytotoxicity against human HOP62 cells assessed as cell growth at 0.05 uM by SRB assay; conditions: read-out: Activity; method in brief: as §1
ACHN = assay: Cytotoxicity against human ACHN cells assessed as cell growth at 0.005 uM by SRB assay; conditions: read-out: Activity
HOP-92 [17] = assay: Cytotoxicity against human HOP92 cells assessed as cell growth at 0.5 uM by SRB assay; conditions: read-out: Activity; method in brief: as §1
COLO 205 [18] = assay: Cytotoxicity against human COLO205 cells by SRB assay
SK-MEL-5 [19] = assay: Cytotoxicity against human SK-MEL-5 cells assessed as cell growth at 0.5 uM by SRB assay; conditions: read-out: Activity
SK-MEL-5 [20] = assay: Cytotoxicity against human SK-MEL-5 cells assessed as cell growth at 5 uM by SRB assay; conditions: read-out: Activity
MDA-MB-435 = assay: Cytotoxicity against human MDA-MB-435 cells by SRB assay; method in brief: as §2
SK-OV-3 = assay: Cytotoxicity against human SKOV3 cells assessed as cell growth at 0.05 uM by SRB assay; conditions: read-out: Activity
[21] = read-out: LC50 (the source's name)
[22] = read-out: pLC50 (the source's name) (converted)

Compound `COc1cc([C@@H]2c3cc4c(cc3[C@@H](NC(=O)CN3CCN(CCCCCCN5CCN(CC(=O)N[C@@H]6c7cc8c(cc7[C@@H](c7cc(OC)c(O)c(OC)c7)[C@H]7C(=O)OC[C@@H]76)OCO8)CC5)CC3)[C@H]3COC(=O)[C@H]23)OCO4)cc(OC)c1O` has a growth at 50 µM (SK-MEL-28) of 3%, a growth at 50 µM (PC-3 [1]) of 25% and a GI50 (HCT-116; read-out: GI50) of 1.63 µM. The CC50 (HCT-116; [21]) was > 50 µM, the TGI (HCT-116; read-out: TGI) was > 50 µM and the GI50 (HCT-116; read-out: pGI50 (converted)) was 1.62 µM. For the same compound, the CC50 (HCT-116; [22]) was > 50.1 µM, the TGI (HCT-116; read-out: pTGI (converted)) was > 50.1 µM and the GI50 (HCT-15 [2]; read-out: GI50) was > 50 µM. For the same compound, the CC50 (HCT-15 [2]; [21]) was > 50 µM, the TGI (HCT-15 [2]; read-out: TGI) was > 50 µM and the GI50 (HCT-15 [2]; read-out: pGI50 (converted)) was > 50.1 µM. For the same compound, the CC50 (HCT-15 [2]; [22]) was > 50.1 µM, the TGI (HCT-15 [2]; read-out: pTGI (converted)) was > 50.1 µM and the growth at 0.005 µM (SF-295) was 90%. The GI50 (SF-268; read-out: GI50) was 1.38 µM, the CC50 (SF-268; [21]) was > 50 µM and the TGI (SF-268; read-out: TGI) was > 50 µM. The GI50 (SF-268; read-out: pGI50 (converted)) was 1.38 µM, the CC50 (SF-268; [22]) was > 50.1 µM and the TGI (SF-268; read-out: pTGI (converted)) was > 50.1 µM. The GI50 (MCF7; read-out: GI50) was 0.195 µM, the CC50 (MCF7; [21]) was > 50 µM and the TGI (MCF7; read-out: TGI) was > 50 µM. The GI50 (MCF7; read-out: pGI50 (converted)) was 0.195 µM, the CC50 (MCF7; [22]) was > 50.1 µM and the TGI (MCF7; read-out: pTGI (converted)) was > 50.1 µM. It also gave a growth at 5 µM (OVCAR-8) of 92%, a growth at 0.005 µM (HL-60(TB)) of 120% and a growth at 5 µM (MDA-MB-468) of 22%. It also gave a growth at 0.005 µM (LOX IMVI) of 98%, a growth at 0.005 µM (HOP-92 [3]) of 88% and a growth at 0.05 µM (DU-145 [4]) of 103%. It also gave a growth at 0.5 µM (SN12C) of 78%, a growth at 0.5 µM (CAKI-1) of 88% and a GI50 (NCI-H23 [5]; read-out: GI50) of 3.82 µM. The CC50 (NCI-H23 [5]; [21]) was > 50 µM, the TGI (NCI-H23 [5]; read-out: TGI) was 38.6 µM and the GI50 (NCI-H23 [5]; read-out: pGI50 (converted)) was 3.8 µM. The CC50 (NCI-H23 [5]; [22]) was > 50.1 µM, the TGI (NCI-H23 [5]; read-out: pTGI (converted)) was 38.9 µM and the growth at 5 µM (OVCAR-5 [6]) was 58%. For the same compound, the growth at 0.5 µM (COLO 205 [7]) was 60%, the GI50 (PC-3 [8]; read-out: GI50) was 6.87 µM and the CC50 (PC-3 [8]; [21]) was > 50 µM. The TGI (PC-3 [8]; read-out: TGI) was > 50 µM, the GI50 (PC-3 [8]; read-out: pGI50 (converted)) was 6.92 µM and the CC50 (PC-3 [8]; [22]) was > 50.1 µM. For the same compound, the TGI (PC-3 [8]; read-out: pTGI (converted)) was > 50.1 µM, the growth at 0.005 µM (IGROV-1 [9]) was 111% and the growth at 5 µM (BT-549) was -5%. The growth at 0.5 µM (IGROV-1 [10]) was 89%, the growth at 0.005 µM (HCT-15 [11]) was 90% and the GI50 (OVCAR-5 [12]; read-out: GI50) was 7.24 µM. For the same compound, the CC50 (OVCAR-5 [12]; [21]) was > 50 µM, the TGI (OVCAR-5 [12]; read-out: TGI) was > 50 µM and the GI50 (OVCAR-5 [12]; read-out: pGI50 (converted)) was 7.24 µM. The CC50 (OVCAR-5 [12]; [22]) was > 50.1 µM, the TGI (OVCAR-5 [12]; read-out: pTGI (converted)) was > 50.1 µM and the growth at 5 µM (SF-539) was 12%. For the same compound, the growth at 0.5 µM (CCRF-CEM) was 31%, the growth at 0.05 µM (NCI-H23 [13]) was 102% and the growth at 0.5 µM (HOP-62 [14]) was 98%. The growth at 0.5 µM (A498) was 78%, the growth at 0.5 µM (DU-145 [15]) was 89% and the growth at 0.05 µM (HOP-62 [16]) was 96%. It also gave a growth at 0.005 µM (ACHN) of 94%, a growth at 0.5 µM (HOP-92 [17]) of 69% and a GI50 (COLO 205 [18]; read-out: GI50) of 5.79 µM. The CC50 (COLO 205 [18]; [21]) was > 50 µM, the TGI (COLO 205 [18]; read-out: TGI) was 44.7 µM and the GI50 (COLO 205 [18]; read-out: pGI50 (converted)) was 5.75 µM. For the same compound, the CC50 (COLO 205 [18]; [22]) was > 50.1 µM, the TGI (COLO 205 [18]; read-out: pTGI (converted)) was 44.7 µM and the growth at 0.5 µM (SK-MEL-5 [19]) was 85%. For the same compound, the growth at 5 µM (SK-MEL-5 [20]) was 57%, the GI50 (MDA-MB-435; read-out: GI50) was 7.52 µM and the CC50 (MDA-MB-435; [21]) was > 50 µM. For the same compound, the TGI (MDA-MB-435; read-out: TGI) was > 50 µM, the GI50 (MDA-MB-435; read-out: pGI50 (converted)) was 7.59 µM and the CC50 (MDA-MB-435; [22]) was > 50.1 µM. The TGI (MDA-MB-435; read-out: pTGI (converted)) was > 50.1 µM and the growth at 0.05 µM (SK-OV-3) was 107%.
